Screening data as filed in PubChem BioAssay.
Most compounds without a hit are left out; they make up all but 1.9% or so of the library.
Runt-SMMHC FRET: blocks binding of human RUNX1 Runt domain to CBFb-SMMHC; Q01196+Q13951; Cerulean-Runt/Venus-CBFb-SMMHC FRET ratio 530/480, 1 h; inhibition, % at 20 µM; actives 0.74% (n = 220,000);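 active = mean inhibition across duplicate retests at 20 µM reaching about 50%, limit read from the data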;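 also: inhibitors lower the FRET ratio by blocking Runt binding to CBFb-SMMHC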
HDAC3 inh: inhibitors of human histone deacetylase 3; inhibition, % at 8.3 µM; O15379; actives 0.15% (n = 320,000); recombinant HDAC3, fluorogenic peptide/trypsin coupled, fluorescence; in the data active = inhibition above about 26%, passing the limit was not always enough; inconclusive = no clear call, values can overlap the other calls
CaV13 FRET inh: Disruptors of the CACNA1D IQ motif to Ca2+-dependent inactivation inhibitor domain association, primary screening, Förster resonance energy transfer in intact living …. HEK cells, CFP/YFP FRET ICDI-IQ, plate reader, 10 min; percent FRET-ratio fall versus neutral wells. inhibition, % at 12.3 µM. AID 743397. actives 0.098% (n = 340,000);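 active = mean replicate inhibition of at least 30% and at least 1% of replicates passing that level; inconclusive = only one of the two criteria is met; inactive = neither criterion is met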
RanGTP-Imp inh: inhibitors of RanGTP-importin-beta interaction, primary screen, biochemical, FRET, CFP-Ran, YFP-importin-beta, homogeneous; cell-free CFP-Ran/YFP-importin-beta FRET ratio; actives 1.1% (n = 300,000); inhibition, % (concentration not given with the values);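 active = more than half of the replicate wells show a fall in the fluorescence ratio signal beyond about 16%, limit read from the data, passing the limit was not always enough; inconclusive = exactly half of the replicate wells pass the set limit; inactive = fewer than half of replicates pass the limit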
Runt-CBFb FRET: blocks binding of human RUNX1 Runt domain to CBFb. actives 0.46% (n = 220,000). Cerulean-Runt/Venus-CBFb FRET ratio 530/480, 1 h. Q01196+Q13951. inhibition, % at 20 µM;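 active = inhibition over about 50% at 20 µM in the single-dose screen, limit read from the data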
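Assay system: Cerulean-Runt domain fusion protein, energy donor; Signal: fluorescence energy transfer, 422 nm excitation, 530/480 nm emission; Timing: 1 h compound exposure, room temperature; Control set: unlabeled CBFb; Medium: Tris buffer pH 7.5 with salts and BSA; Compound: single test concentration of 20 µM, 1% DMSO final; Probe or stimulus: Venus-CBFb 100 nM.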
LANA-H2B inh: blocks KSHV LANA binding to histone H2A/H2B | inhibition, % (test concentration not listed) | actives 0.6% (n = 320,000) | cell-free LANA-H2A/H2B peptide, fluorescence polarization | Q9QR71 | AID 2629; in the data active = inhibition mostly above about 10%, no sharp cut-off; inactive = mostly below about 6.7%
Target sequence (Q9QR71 whole entry, looked up): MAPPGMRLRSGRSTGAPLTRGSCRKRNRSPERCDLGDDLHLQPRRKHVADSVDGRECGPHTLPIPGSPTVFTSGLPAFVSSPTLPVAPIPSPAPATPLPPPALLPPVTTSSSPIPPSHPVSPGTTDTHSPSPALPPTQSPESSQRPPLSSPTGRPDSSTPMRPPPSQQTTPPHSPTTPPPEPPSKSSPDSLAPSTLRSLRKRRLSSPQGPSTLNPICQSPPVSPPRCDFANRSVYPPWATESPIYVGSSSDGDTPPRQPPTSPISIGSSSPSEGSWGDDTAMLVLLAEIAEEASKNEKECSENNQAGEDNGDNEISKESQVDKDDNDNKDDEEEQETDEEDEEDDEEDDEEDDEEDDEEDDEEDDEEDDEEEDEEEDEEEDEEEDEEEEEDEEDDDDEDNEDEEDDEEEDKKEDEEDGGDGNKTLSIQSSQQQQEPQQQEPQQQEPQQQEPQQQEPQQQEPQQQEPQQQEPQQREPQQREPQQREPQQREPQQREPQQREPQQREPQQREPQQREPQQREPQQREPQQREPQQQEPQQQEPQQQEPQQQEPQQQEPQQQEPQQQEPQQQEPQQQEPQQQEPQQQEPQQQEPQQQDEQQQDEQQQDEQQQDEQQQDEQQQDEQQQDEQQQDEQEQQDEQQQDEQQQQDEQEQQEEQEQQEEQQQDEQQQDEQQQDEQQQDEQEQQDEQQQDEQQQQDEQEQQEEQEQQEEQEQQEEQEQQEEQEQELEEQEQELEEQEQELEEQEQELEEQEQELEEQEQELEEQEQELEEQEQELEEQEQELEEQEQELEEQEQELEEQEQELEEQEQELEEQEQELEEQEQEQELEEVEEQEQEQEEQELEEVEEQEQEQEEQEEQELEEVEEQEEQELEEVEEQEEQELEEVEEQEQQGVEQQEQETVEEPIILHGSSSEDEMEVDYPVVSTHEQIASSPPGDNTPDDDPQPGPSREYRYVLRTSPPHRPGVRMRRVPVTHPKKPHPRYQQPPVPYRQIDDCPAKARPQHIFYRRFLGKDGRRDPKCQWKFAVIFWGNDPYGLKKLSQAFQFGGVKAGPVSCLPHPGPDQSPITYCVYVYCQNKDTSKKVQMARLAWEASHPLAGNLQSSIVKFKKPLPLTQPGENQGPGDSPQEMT
YIC counter: counter-screen for RanGTP-importin-beta inhibitors: YIC FRET probe; shares compounds with RanGTP-Imp inh; actives 40% (n = 1,000); AID 435026; IC50, µM; Purified YIC probe, intramolecular FRET ratio YFP/CFP;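 active = fitted half-maximal inhibitory concentration no more than tenfold above the top dose tested; inconclusive = flat fit with 30 to 70% activity, or poor fit; inactive = half-maximal concentration beyond tenfold above the top dose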
Of the large screens only hits and unclear results are named; the others gave an inactive call (follow-up assays come after a bar, where shown).

Cc1cc(/C=N/n2c(COc3ccccc3)nc3ccccc3c2=O)c(O)c([N+](=O)[O-])c1	none
Cc1ccc(S(=O)(=O)N2CCCN(c3nc4cc(C)ccc4cc3C#N)CC2)cc1	RanGTP-Imp inh 32.0 | YIC counter 27.9
Cn1c(CNc2ccc(Cl)cc2)nnc1SCCN1CCCCC1	none
Cc1ccc(/C=C/C(=O)Nc2cccc3ncccc23)o1	RanGTP-Imp inh 17 | YIC counter inactive
O=C(NCC1CCN(Cc2ccccc2Cl)CC1)Nc1ccccc1F	RanGTP-Imp inh 16.6 (no result: Runt-SMMHC FRET, Runt-CBFb FRET) | YIC counter inactive
C=CC[C@@H](CC(=O)N[C@H](CO)Cc1ccccc1)C(=O)N[C@H](COC(=O)[C@H](CC=C)CC(=O)OC(C)(C)C)Cc1c[nH]c2ccccc12	none (no result: Runt-SMMHC FRET, HDAC3 inh, RanGTP-Imp inh, Runt-CBFb FRET, LANA-H2B inh)
COc1ccc(C(=O)NNC(=O)CSc2nnc(C(C)C)n2C)cc1	none (no result: Runt-SMMHC FRET, Runt-CBFb FRET)
CCCn1nc(NC(=O)CC(C)C)c2cc3cccc(C)c3nc21	RanGTP-Imp inh 19.9 (no result: Runt-SMMHC FRET, Runt-CBFb FRET) | YIC counter 31.8
COc1ccccc1CNC(=O)COC(=O)Cc1ccc(Cl)cc1	RanGTP-Imp inh 17 | YIC counter inactive
Cc1sc(NC(=O)c2oc3ccccc3c2C)c(C#N)c1C	RanGTP-Imp inh 25.2 | YIC counter inactive
Cc1ccc(Cn2ccc(NC(=O)c3noc4c3CCc3ccccc3-4)n2)cc1	RanGTP-Imp inh 33 (no result: CaV13 FRET inh) | YIC counter inactive
Cc1noc(C)c1NC(=O)Nc1ccc2c(c1)C(=O)N([C@H](C)CO)C[C@@H](C)[C@@H](CN(C)C(=O)Nc1c(C)noc1C)OCCCC[C@@H](C)O2	none (no result: Runt-SMMHC FRET, HDAC3 inh, CaV13 FRET inh, RanGTP-Imp inh, Runt-CBFb FRET, LANA-H2B inh) | YIC counter inactive
c1ccc2c(c1)CC1(CCCC1)N=C2N1CCOCC1	none
Cc1cccc(Nc2nc(C)nc3c2oc2ccccc23)c1	none (no result: Runt-SMMHC FRET, Runt-CBFb FRET)
OC(c1cccc(Cl)c1)c1nc(-c2cc3ccccc3o2)cs1 (stereo not given)	none (no result: Runt-SMMHC FRET, HDAC3 inh, RanGTP-Imp inh, Runt-CBFb FRET, LANA-H2B inh)
Cc1cccc2cc(C#N)c(SCC(=O)N3CCC(C)CC3)nc12	none
CCOc1ccc(S(=O)(=O)N/N=C(\C)Cc2ccc(OC)cc2)cc1	none
O=C(NNc1c2ccccc2nc2ccccc12)c1ccc(O)cc1O	RanGTP-Imp inh 38 | YIC counter inactive
CCc1cc(-c2n[nH]c(=S)n2C(C)c2ccccc2)cs1 (stereo not given)	none
COc1ccc(NS(=O)(=O)c2c(C)cc(C)cc2C)cc1	RanGTP-Imp inh inconclusive
O=C(CS(=O)c1cccc(C(F)(F)F)c1)Nc1ccccc1Cl (stereo not given)	none
Cc1cccc(CNc2ccc(C(CC(N)=O)NC(=O)Cc3cccc4ccccc34)cc2[N+](=O)[O-])c1 (stereo not given)	none
Cc1c(NC2=CC(=O)CCC2)c(=O)n(-c2ccccc2)n1C	RanGTP-Imp inh 18 | YIC counter inactive
Cc1cc(NCCN(C)C)n2nc(-c3cccs3)cc2n1	RanGTP-Imp inh 17.2 | YIC counter 24.5
Cc1c(C#N)c(NC(=O)CCl)n(Cc2ccccc2)c1C	RanGTP-Imp inh 23 | YIC counter inactive
COc1ccc(-c2csc(-n3cccn3)n2)cc1	none (no result: Runt-SMMHC FRET, Runt-CBFb FRET)
Nc1nc(-c2cccnc2)nn1C(=O)c1ccccc1Cl	none (no result: HDAC3 inh, LANA-H2B inh)
CCC(=O)Nc1cccc(NC(=S)NC(=O)c2cccs2)c1	RanGTP-Imp inh 25 | YIC counter inactive
Cc1ccc2nc(NCCNC(=O)c3ccccc3)c(C#N)cc2c1	RanGTP-Imp inh 49.2 (no result: Runt-SMMHC FRET, Runt-CBFb FRET) | YIC counter 4.66
COc1ccccc1N=C(C)C1=C(O)CC(c2ccccc2)CC1=O (stereo not given)	RanGTP-Imp inh 20 | YIC counter inactive
CN(C)CCNCc1ccc(OC2CCCC2)cc1	none
COc1ccc(-c2cc(=O)oc3cc(O)ccc23)cc1	none (no result: Runt-SMMHC FRET, Runt-CBFb FRET)
Cc1cccc(Oc2nc(-c3cccc([N+](=O)[O-])c3)nc3ccccc23)c1C	RanGTP-Imp inh 21 | YIC counter inactive
O=C(C[n+]1ccccc1)Nc1ccccc1Br	none
C[C@@H]1CCCCO[C@@H](CN(C)C(=O)CCC(F)(F)F)[C@@H](C)CN([C@@H](C)CO)C(=O)c2cc(NC(=O)CCC(F)(F)F)ccc2O1	none (no result: Runt-SMMHC FRET, HDAC3 inh, CaV13 FRET inh, RanGTP-Imp inh, Runt-CBFb FRET, LANA-H2B inh) | YIC counter inactive
C[C@@H]1CN([C@H](C)CO)C(=O)Cc2cc(NC(=O)Nc3ccc4c(c3)OCO4)ccc2O[C@@H]1CN(C)CC1CC1	none (no result: Runt-SMMHC FRET, HDAC3 inh, CaV13 FRET inh, RanGTP-Imp inh, Runt-CBFb FRET, LANA-H2B inh) | YIC counter inactive
CC1CCN(c2nc3ccccc3nc2C(C#N)C(=O)OC2CCCCC2)CC1 (stereo not given)	RanGTP-Imp inh 20 (no result: CaV13 FRET inh) | YIC counter 15
O=C(NCCCN1CCOCC1)C(=O)NCc1ccccc1	none
COc1cc(OC)cc(C(=O)c2c(C)c(C#N)c3ccccn23)c1	none (no result: Runt-SMMHC FRET, HDAC3 inh, Runt-CBFb FRET, LANA-H2B inh)
COc1ccc(C(=O)Nc2sc3c(c2C#N)CCN(C(C)=O)C3)cc1	Runt-SMMHC FRET 62, RanGTP-Imp inh 42 | YIC counter inactive
CCOc1cccc(/C=N/NC(=O)c2cc(C3CC3)[nH]n2)c1O	none (no result: Runt-SMMHC FRET, Runt-CBFb FRET)
CCCC(=O)Nc1cc(C(F)(F)F)ccc1N1CCOCC1	none
COc1cc(C(=O)N2CCCN(c3nc4cc(C)ccc4cc3C#N)CC2)cc(OC)c1OC	RanGTP-Imp inh 52.4 | YIC counter 15.4
Cc1ccc(C(=O)Nc2cccc(NC(=O)c3cccnc3)c2)cc1	none (no result: Runt-SMMHC FRET, Runt-CBFb FRET)
O=C(c1nc2ccccn2c1CN1CCC(Cc2ccccc2)CC1)N1CCCC1	none
CC[C@@]1(C(=O)OC)N[C@H](CN(C)C(=O)c2ccccc2)[C@@H]2C(=O)N(C)C(=O)[C@@H]21	none (no result: Runt-SMMHC FRET, HDAC3 inh, RanGTP-Imp inh, Runt-CBFb FRET, LANA-H2B inh)
